Reference: ChEMBL document CHEMBL3526089, “Selective mechanism-based inactivation of CYP3A4 by CYP3cide (PF-04981517) and its utility as an in vitro tool for delineating the relative roles of CYP3A4 versus CYP3A5 in the metabolism of drugs” (Drug Metab Dispos, 2012)

Legend:
Type in all cases: ADME
Details in all cases: recombinant enzyme
Cytochrome P450 3A5 [1] = molecular target: T1, Cytochrome P450 3A5 (Homo sapiens, UniProt P20815); test: Drug level assessed as human recombinant CYP3A5 in presence of human P450 oxidoreductase and b5-mediated drug metabolism treated with 10 uM of PF-04981517 by HPLC-MS analysis in presence of KCN and NADPH
T1 sequence (P20815 whole entry): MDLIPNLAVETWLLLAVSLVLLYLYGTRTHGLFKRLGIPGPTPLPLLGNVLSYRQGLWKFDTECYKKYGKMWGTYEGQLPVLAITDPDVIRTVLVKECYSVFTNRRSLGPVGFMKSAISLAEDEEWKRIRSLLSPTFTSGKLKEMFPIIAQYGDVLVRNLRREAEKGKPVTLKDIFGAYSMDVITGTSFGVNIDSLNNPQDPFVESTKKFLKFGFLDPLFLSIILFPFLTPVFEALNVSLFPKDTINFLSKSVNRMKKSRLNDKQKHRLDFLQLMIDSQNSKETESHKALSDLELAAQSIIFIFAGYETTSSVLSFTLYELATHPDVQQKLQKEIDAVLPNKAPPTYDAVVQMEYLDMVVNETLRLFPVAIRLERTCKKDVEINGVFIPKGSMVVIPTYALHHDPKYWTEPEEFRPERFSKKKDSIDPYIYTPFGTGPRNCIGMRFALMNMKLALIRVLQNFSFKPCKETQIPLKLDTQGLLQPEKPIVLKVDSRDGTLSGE
Method in brief: (§1)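 Recombinant CYP3A4 or CYP3A5 (50 pmol/ml final) added, without preincubation, to 10 µM CYP3cide with NADPH (final 1 mM) in 100 mM phosphate pH 7.4. Trapping incubations also held 200 µM KCN or 5 mM GSH (final). Incubated 1 h at 37°C, quenched with acetonitrile, dried, reconstituted. Metabolites analysed by LC/Orbitrap ESI-MS.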

Cytochrome P450 3A4 [2] = molecular target: T2, Cytochrome P450 3A4 (Homo sapiens, UniProt P08684); test: Drug level assessed as human recombinant CYP3A4 in presence of human P450 oxidoreductase and b5-mediated drug metabolism treated with 10 uM of PF-04981517 by HPLC-MS analysis in presence of NADPH; method in brief: as §1
T2 sequence (P08684 whole entry): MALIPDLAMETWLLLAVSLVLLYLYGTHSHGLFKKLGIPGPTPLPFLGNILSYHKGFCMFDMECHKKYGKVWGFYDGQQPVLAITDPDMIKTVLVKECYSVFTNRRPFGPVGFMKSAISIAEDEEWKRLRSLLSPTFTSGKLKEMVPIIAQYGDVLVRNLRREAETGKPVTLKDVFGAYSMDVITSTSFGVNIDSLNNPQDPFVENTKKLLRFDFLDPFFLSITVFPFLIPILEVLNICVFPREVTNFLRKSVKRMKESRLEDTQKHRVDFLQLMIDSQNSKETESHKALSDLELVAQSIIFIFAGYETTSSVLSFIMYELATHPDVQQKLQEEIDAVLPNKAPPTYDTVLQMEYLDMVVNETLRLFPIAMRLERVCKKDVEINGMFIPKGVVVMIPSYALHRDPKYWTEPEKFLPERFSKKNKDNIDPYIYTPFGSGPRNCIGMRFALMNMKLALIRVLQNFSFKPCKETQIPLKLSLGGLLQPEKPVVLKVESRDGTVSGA

Cytochrome P450 3A4 [3] = molecular target: T2, Cytochrome P450 3A4; test: Drug level assessed as human recombinant CYP3A4 in presence of human P450 oxidoreductase and b5-mediated drug metabolism treated with 10 uM of PF-04981517 by HPLC-MS analysis in presence of KCN and NADPH; method in brief: as §1
Cytochrome P450 3A5 [4] = molecular target: T1, Cytochrome P450 3A5; test: Drug level assessed as human recombinant CYP3A5 in presence of human P450 oxidoreductase and b5-mediated drug metabolism treated with 10 uM of PF-04981517 by HPLC-MS analysis in presence of NADPH; method in brief: as §1
Cytochrome P450 3A5 [5] = molecular target: T1, Cytochrome P450 3A5; test: Drug metabolism assessed as human recombinant CYP3A5 in presence of human P450 oxidoreductase and b5-mediated compound formation at 10 uM by HPLC-MS analysis in presence of KCN; method in brief: as §1

Drug metabolism (Cytochrome P450 3A5 [1]) | Drug metabolism (Cytochrome P450 3A4 [2]) | Drug metabolism (Cytochrome P450 3A4 [3]) | Drug metabolism (Cytochrome P450 3A5 [4]) | Drug metabolism (Cytochrome P450 3A5 [5]) | Structure (SMILES)
metabolite_detected | metabolite_detected | metabolite_detected | metabolite_detected |  | Cc1ccc(-c2c(-c3nn(C)c4ncnc(N5CC[C@H](N6CCCCC6)C5)c34)cnn2CO)cc1
metabolite_detected | metabolite_detected | metabolite_detected | metabolite_detected |  | Cc1ccc(-c2c(-c3nn(C)c4ncnc(N5CC[C@H]([N+]6=CCCCC6)C5)c34)cnn2C)cc1
 |  |  |  | metabolite_detected | Cc1ccc(-c2c(-c3nn(C)c4ncnc(N5CC[C@H](N)C5)c34)cnn2C)cc1
 |  |  |  | metabolite_detected | Cc1ccc(-c2c(-c3nn(C)c4ncnc(N5CC[C@H](N6CCCCC6=O)C5)c34)cnn2C)cc1
